Consider 17 molecules from ChEMBL document CHEMBL2321684, “Novel hybrids of optically active ring-opened 3-n-butylphthalide derivative and isosorbide as potential anti-ischemic stroke agents” (J Med Chem, 2013).

Test [1] can be described thus: Antiplatelet aggregation activity in rabbit platelets assessed as inhibition of arachidonic acid-induced platelet aggregation incubated for 5 mins prior to arachidonic acid-challenge measured within 5 mins by Born's turbidimetric analysis. It is filed as functional, cell-based. Conditions: Oryctolagus cuniculus. In a few lines: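 Rabbit citrated PRP was adjusted to 400−450 × 10⁹ platelets/L and preincubated for 5 min at 37 °C with vehicle DMSO or compound at 0.1−1.6 mM (at least five concentrations). Aggregation was induced with arachidonic acid (0.33 mM, per the methods text). Maximum aggregation rate was recorded over 5 min by Born's turbidimetry, and IC₅₀ was derived from inhibition versus vehicle (mean ± SD).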

Test [2] in a line: Antiplatelet aggregation activity in rabbit platelets assessed as inhibition of ADP-induced platelet aggregation incubated for 5 mins prior to ADP-challenge measured within 5 mins by Born's turbidimetric analysis. The test is classed as functional, cell-based. The settings on record: Oryctolagus cuniculus.
Test [3] can be described thus: Antiplatelet aggregation activity in rabbit platelets assessed as inhibition of ADP-induced platelet aggregation at 1 mM incubated for 5 mins prior to ADP-challenge measured within 5 mins by Born's turbidimetric analysis relative to control. The test is classed as functional. The settings on record: Oryctolagus cuniculus. The method in brief: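 Rabbit carotid blood was citrated (3.8%, 9:1). PRP was adjusted with PPP to 400−450 × 10⁹ platelets/L. PRP was preincubated with compound or DMSO for 5 min at 37 °C, then aggregation was induced with ADP at 10 μM. Maximum aggregation rate was recorded over 5 min using Born's turbidimetry. Inhibition % was calculated versus vehicle; n = 6, mean ± SD.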

Another test has as its system Mus musculus. Description: Antithrombotic activity in Swiss ICR mouse assessed as inhibition of collagen/adrenaline-induced acute systemic vascular thromboembolism at 160 mg/kg, po administered for 7 days prior to collagen/adrenaline-challenge measured up to 15 mins relative to control. It is filed as functional, organism-based. The arrangement: dose 160 mg/kg. In a few lines:
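Male Swiss ICR mice (30−35 g), n = 15 per group, dosed by gavage daily for 7 days in DMSO vehicle. Two hours after the last dose, mice received collagen (0.21 mg/kg) plus adrenaline (44.5 μg/kg) iv. Survival was monitored for 15 min and reported as % surviving.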

Where a name gives a salt, the structure may show the parent alone. Active and inactive are the calls of the source. The calls are words filed in the database; no cut-off is given here.

For orientation: IC50 means the concentration at which inhibition is half-maximal. Turning to `CCCC[C@H](OC(=O)CN1CCN(CCO)CC1)c1ccccc1C(=O)O[C@H]1CO[C@H]2[C@@H]1OC[C@H]2OC(=O)c1ccccc1[C@H](CCCC)OC(=O)CN1CCN(CCO)CC1`, the IC50 is 360 µM in test [1] and 490 µM in test [2]. One may read the inhibition as how much of the control response was suppressed. `O[C@@H]1CO[C@H]2[C@@H]1OC[C@@H]2O` [ISOSORBIDE]: the inhibition at 1000 µM in test [3] was determined as 6.94%. In addition, the IC50 in test [1] came to 1680 µM; in test [2], 1350 µM. For `CCCC[C@H](OC(C)=O)c1ccccc1C(=O)O[C@H]1CO[C@H]2[C@@H]1OC[C@H]2OC(=O)c1ccccc1[C@H](CCCC)OC(C)=O`, the IC50 in test [1] is 210 µM; in test [2], 330 µM. Turning to `CCCC[C@@H](OC(C)=O)c1ccccc1C(=O)O[C@H]1CO[C@H]2[C@@H]1OC[C@H]2OC(=O)c1ccccc1[C@@H](CCCC)OC(C)=O`, the half-maximal inhibitory concentration (IC50) came out at 570 µM in test [1] and 710 µM in test [2]. For the molecule `CCCC[C@H](OC(=O)CN1CCN(C)CC1)c1ccccc1C(=O)O[C@@H]1CO[C@H]2[C@@H]1OC[C@@H]2O`, the inhibition at 1000 µM in test [3] amounted to 6.94%. Turning to `CCCC[C@@H](OC(=O)CN1CCN(CCO)CC1)c1ccccc1C(=O)O[C@H]1CO[C@H]2[C@@H]1OC[C@H]2OC(=O)c1ccccc1[C@@H](CCCC)OC(=O)CN1CCN(CCO)CC1`, the IC50 in test [1] turned out to be 630 µM; in test [2], 750 µM. `CCCC[C@@H](OC(=O)CN1CCOCC1)c1ccccc1C(=O)O[C@H]1CO[C@H]2[C@@H]1OC[C@H]2OC(=O)c1ccccc1[C@@H](CCCC)OC(=O)CN1CCOCC1`: the IC50 in test [1] came out at 800 µM; in test [2] it was 940 µM. Consider `CCCC[C@H](OC(=O)CN1CCN(C)CC1)c1ccccc1C(=O)O[C@H]1CO[C@H]2[C@@H]1OC[C@H]2O`, for which, in test [3], the inhibition at 1000 µM worked out at 6.94%. On to `CCCC[C@H](OC(=O)CN1CCN(C)CC1)c1ccccc1C(=O)O`, for which the inhibition at 1000 µM in test [3] worked out at 6.94%.

Regarding `CCCC[C@@H](OC(=O)CN1CCCC1)c1ccccc1C(=O)O[C@H]1CO[C@H]2[C@@H]1OC[C@H]2OC(=O)c1ccccc1[C@@H](CCCC)OC(=O)CN1CCCC1`, the values for the IC50 in test [1] and in test [2] were 910 µM and 1000 µM, respectively.

Take `CCCC[C@H](OC(=O)CN1CCN(C)CC1)c1ccccc1C(=O)O[C@@H]1CO[C@H]2[C@@H]1OC[C@@H]2O[N+](=O)[O-]`: in test [3], the inhibition at 1000 µM was determined as 6.94%. For `Clc1ccccc1CN1CCc2sccc2C1` [TICLOPIDINE HYDROCHLORIDE], in test [2], the IC50 was found to be 360 µM. `CCCC[C@H](OC(=O)CN1CCOCC1)c1ccccc1C(=O)O[C@H]1CO[C@H]2[C@@H]1OC[C@H]2OC(=O)c1ccccc1[C@H](CCCC)OC(=O)CN1CCOCC1`: the IC50 is 320 µM in test [1] and 450 µM in test [2]. In the case of `CC(=O)Oc1ccccc1C(=O)O` [ASPIRIN], in the test with Mus musculus, the outcome was Active. For the same molecule, the half-maximal inhibitory concentration (IC50) in test [1] came to 140 µM.

`CCCC[C@H](OC(=O)CN1CCN(C)CC1)c1ccccc1C(=O)O[C@H]1CO[C@H]2[C@@H]1OC[C@H]2O[N+](=O)[O-]`: the inhibition at 1000 µM in test [3] turned out to be 6.94%. For the molecule `CCCC[C@@H](OC(=O)CN1CCN(C)CC1)c1ccccc1C(=O)O[C@H]1CO[C@H]2[C@@H]1OC[C@H]2OC(=O)c1ccccc1[C@@H](CCCC)OC(=O)CN1CCN(C)CC1`, the IC50 in test [1] was 270 µM; in test [2], 360 µM. For the molecule `CCCC[C@H](OC(=O)CN1CCCC1)c1ccccc1C(=O)O[C@H]1CO[C@H]2[C@@H]1OC[C@H]2OC(=O)c1ccccc1[C@H](CCCC)OC(=O)CN1CCCC1`, the IC50 in test [1] amounted to 640 µM; in test [2], 800 µM.
